Calls of active or inactive are those of the source. The rule behind the calls is not given here.
Columns and labels:
[1] = target: Apoptosis regulator Bcl-2 (Homo sapiens, UniProt P10415); assay: Binding affinity to Bcl-2 after 30 mins by florescence polarization assay
Method in brief: (§1)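 Fluorescence polarization binding assay against Mcl-1 and Bcl-2 proteins.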

[2] = target: T1, Induced myeloid leukemia cell differentiation protein Mcl-1 (Homo sapiens, UniProt Q07820); assay: Binding affinity to Mcl-1 after 30 mins by florescence polarization assay; method in brief: as §1
[3] = Cytotoxicity against human NCI-H1688 cells by MTT assay; type: functional, cell-based
[4] = test system: MCF7; assay: Induction of necrosis in human MCF7 cells at 10 uM after 12 to 24 hrs by Annexin V-FITC/PI staining based flow cytometry; type: functional, cell-based
[5] = test system: MCF7; assay: Induction of apoptosis in human MCF7 cells at 10 uM after 12 to 24 hrs by Annexin V-FITC/PI staining based flow cytometry; type: functional, cell-based
[6] = test system: Nucleic Acid; assay: Induction of DNA damage in Escherichia coli pBR322 at 100 uM after 2 hrs by agarose gel electrophoresis; type: functional
[7] = test system: HEK293; assay: Cytotoxicity against human HEK293 cells by MTT assay; type: cell-based
[8] = test system: HeLa; assay: Cytotoxicity against human HeLa cells by MTT assay; type: functional, cell-based
[9] = test system: SMMC-7721; assay: Cytotoxicity against human SMMC7721 cells by MTT assay; type: functional, cell-based
[10] = test system: MCF7; assay: Cytotoxicity against human MCF7 cells by MTT assay; type: functional, cell-based
[11] = test system: U-937; assay: Cytotoxicity against human U937 cells by MTT assay; type: functional, cell-based
[12] = test system: K562; assay: Cytotoxicity against human K562 cells by MTT assay; type: functional, cell-based
[13] = test system: MCF7; assay: Cytotoxicity against human MCF7 cells transfected with Bax/Bak shRNA assessed as cell viability after 48 hrs by MTT assay; type: functional, cell-based
Method in brief: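 MCF-7 cells transfected with nonspecific shRNA or Bax/Bak shRNA, treated 48 h with graded doses of compound. Viability read by MTT assay.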

[14] = target: T1, Induced myeloid leukemia cell differentiation protein Mcl-1; assay: Binding affinity to Mcl-1 in ABT737-resistant human Nalm-6 cells assessed as disruption of Mcl-1/Bak at 5 uM after 12 to 24 hrs by coimmunoprecipitation assay; type: cell-based
Method in brief: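 Nalm-6 cells (ABT737-resistant) incubated with 5 μM compound for 12 or 24 h. Total cell lysates immunoprecipitated with anti-Bcl-2 or anti-Mcl-1 antibody. Precipitates and lysates resolved by SDS-PAGE and Western blotted with anti-Bcl-2, anti-Bax, anti-Mcl-1 and anti-Bak antibodies.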

Apoptosis regulator Bcl-2, sequence (P10415 whole entry): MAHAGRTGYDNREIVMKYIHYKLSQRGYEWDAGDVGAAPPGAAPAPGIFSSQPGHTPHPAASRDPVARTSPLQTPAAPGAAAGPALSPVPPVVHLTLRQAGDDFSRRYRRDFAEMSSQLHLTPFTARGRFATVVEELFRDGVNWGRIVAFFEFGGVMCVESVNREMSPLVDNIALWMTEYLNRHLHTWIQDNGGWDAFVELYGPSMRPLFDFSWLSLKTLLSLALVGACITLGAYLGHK
T1 sequence (Q07820 whole entry): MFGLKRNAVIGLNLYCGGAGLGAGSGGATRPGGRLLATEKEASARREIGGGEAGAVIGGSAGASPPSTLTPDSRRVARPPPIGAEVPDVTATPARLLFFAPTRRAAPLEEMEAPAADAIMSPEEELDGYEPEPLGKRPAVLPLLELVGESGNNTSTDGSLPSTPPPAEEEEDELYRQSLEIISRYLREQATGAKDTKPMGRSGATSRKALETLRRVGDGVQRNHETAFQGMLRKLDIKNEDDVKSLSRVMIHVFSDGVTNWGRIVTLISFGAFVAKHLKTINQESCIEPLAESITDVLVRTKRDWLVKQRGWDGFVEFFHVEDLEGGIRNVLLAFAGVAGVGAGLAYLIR

| Compound | Ki [1] [nM] | Ki [2] [nM] | also measured |
| --- | --- | --- | --- |
| O=C1c2ccccc2C(=O)c2c1ccc(O)c2O [ATHRAQUINONES A] | 1150 | 1620 |  |
| O=C1c2ccccc2C(=O)c2c1cc(O)c(O)c2O | 583 | 270 |  |
| O=C1c2ccc(Br)cc2C(=O)c2cc(O)c(O)cc21 | 132 | 107 |  |
| CC(C)c1ccc(Sc2ccc3c(c2)C(=O)c2cc(O)c(O)cc2C3=O)cc1 | 24 | 13 | IC50 [3]: 4370 nM; Activity [4]: inactive; Activity [5]: Active; Activity [6]: inactive; IC50 [7]: 50300 nM; IC50 [8]: 5240 nM; IC50 [9]: 6850 nM; IC50 [10]: 6120 nM; IC50 [11]: 4060 nM; IC50 [12]: 3250 nM; Activity [13]: inactive; Activity [14]: Active |
| O=C1c2ccccc2C(=O)c2cc(O)c(O)cc21 | 420 | 312 |  |

Second part, led by results:

| Ki [1] [nM] | Ki [2] [nM] | Compound | also measured |
| --- | --- | --- | --- |
| 44 | 38 | Cc1ccc(Sc2ccc3c(c2)C(=O)c2cc(O)c(O)cc2C3=O)cc1 |  |
| 1700 | 2270 | O=C1c2ccccc2C(=O)c2c(O)cc(O)cc21 [XANTHOPURPURIN] |  |
| 87 | 56 | O=C1c2ccc(Sc3ccc(Br)cc3)cc2C(=O)c2cc(O)c(O)cc21 |  |
| 71 | 53 | O=C1c2ccc(Sc3ccccc3)cc2C(=O)c2cc(O)c(O)cc21 |  |

Reference: ChEMBL document CHEMBL2176946, “An anthraquinone scaffold for putative, two-face Bim BH3 α-helix mimic” (J Med Chem, 2012)
